# SENP7 inh: blocks the human protease SENP7. Q9BQF6. recombinant SENP7, Z-RLRGG-aminoluciferin luminescence, 40 min. inhibition, % at 5 µM. 330,000 compounds, 1.5% hits;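 active = inhibition above about 50% at the single test dose, limit read from the data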;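 also: plate controls were DMSO with enzyme for no effect and no enzyme buffer wells for full effect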
# SENP1 FRET inh: SENP1 (human) catalytic domain inhibition. Q9P0U3. 360,000 compounds, 0.21% hits. inhibition, % at 10 µM. recombinant SENP1 catalytic domain, CyPet-SUMO1-YPet FRET cleavage;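 active = inhibition at least 30% at 10 µM, raw YFP signal under a set limit, fluorescence ratio 0.5 to 1.5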;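 also: 0% = enzyme with DMSO and 100% = no enzyme wells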
#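 Test system: human SENP1 catalytic domain; medium: Tris pH 8 buffer plus EDTA, NaCl, BME, BSA, NP40, catalase; incubation: 50 min reaction at room temperature; technique: FRET, CFP and YFP emission; controls: no-enzyme low control and enzyme-plus-DMSO high control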
# SENP8 block-1: inhibitors of human SENP8 protease | 330,000 compounds, 1.2% hits | inhibition, % at 10 µM | purified SENP8, Z-RLRGG-aminoluciferin cleavage, luminescence; in the data active = inhibition above about 50%
# SENP8 block-2: blocks human SENP8 cleavage of Nedd8 substrate; Q96LD8; recombinant SENP8, Nedd8 substrate fluorescence; inhibition, % at 20 µM; 360,000 compounds, 0.64% hits; in the data active = inhibition mostly above about 40%, no sharp cut-off; inactive = mostly below about 27%
# Apaf1 inhib: human Apaf-1 inhibition; O14727; reconstituted apoptosome caspase-3 activity, DEVD-Rh110 fluorescence; inhibition, % at 20 µM; 330,000 compounds, 0.71% hits; AID 489030; active = inhibition of at least 40% at 20 µM;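 also: plate controls were DMSO wells for no effect and DEVD-CHO caspase inhibitor wells for full effect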
#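 Assay system – apoptosome proteins · Medium – Hepes buffer, pH 7.5 · Also added – cytochrome c with DEVD-Rh110 · Timing – 30 min compound preincubation, 50 min activation, room temperature · Detection – Rh110 fluorescence, excitation 480 nm, emission 540 nm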
# SENP6 block: SENP6 protease inhibition; 330,000 compounds, 1.8% hits; inhibition, % at 10 µM; Q9GZR1; Recombinant SENP6 catalytic domain, aminoluciferin luminescence;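 active = inhibition above about 50% at the single tested dose, limit read from the data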;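 also: plate controls were DMSO wells with enzyme for no effect and DMSO wells lacking enzyme for full effect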
# SENP8 conf: human SENP8 inhibition, confirmed; shares compounds with SENP7 inh; Recombinant SENP8, Z-RLRGG-aminoluciferin luminescence, 60 min; inhibition, % at 12.5 µM; 6,200 compounds, 40% hits;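 active = mean inhibition across replicates above about 50%, limit read from the data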
# SENP6 conf: human SENP6 inhibition, confirmed; recombinant SENP6, Z-RLRGG-aminoluciferin luminescence; shares compounds with SENP7 inh; 6,200 compounds, 58% hits; inhibition, % at 12.5 µM
# SENP7 confirm: human SENP7 inhibition, confirmed. shares compounds with SENP7 inh. recombinant SENP7, Z-RLRGG-aminoluciferin luminescence, 40 min. inhibition, % at 12.5 µM. 6,200 compounds, 69% hits. AID 488917
# Casp3 SENP sel: caspase-3 inhibition (SENP selectivity assay); AID 488918; shares compounds with SENP7 inh; purified caspase-3, Z-DEVD-aminoluciferin luminescence, 60 min; inhibition, % at 12.5 µM; 6,200 compounds, 60% hits;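 active = mean inhibition above about 50%, limit read from the data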;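 also: plate controls were enzyme with DMSO for no effect and wells without caspase-3 for full effect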
# Luc interf: counter-screen for SENP inhibitors: luminescence interference | shares compounds with SENP7 inh | Pre-incubated SENP8/Z-RLRGG-aminoluciferin, luciferase luminescence interference | inhibition, % at 12.5 µM | 6,200 compounds, 39% hits | AID 488919;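 active = mean inhibition above about 50% when retested at one dose, limit read from the data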;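 also: plate controls were DMSO wells with completed reaction for no effect and substrate without enzyme for full effect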
# Starred values were filed as active, the others as inactive; i = inactive; nt = no result given. A selection: hits, their analogues and other compounds. The true share with any hit is near 2.9%.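 The calls were made as follows, unless noted: active = mean inhibition above about 50% in the one-dose retest (limit read from the data); inactive = the rest.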
SMILES,SENP7 inh,SENP1 FRET inh,SENP8 block-1,SENP8 block-2,Apaf1 inhib,SENP6 block,SENP8 conf,SENP6 conf,SENP7 confirm,Casp3 SENP sel,Luc interf
Nc1c(-c2ccc(Cl)cc2)cnn1-c1ccccc1,93*,1,84*,21,7,87*,77*,77*,94*,84*,4
CC(=O)Nc1cc(-c2ccc(CO)cc2)cn2c(-c3cccc(C(F)(F)F)c3)cnc12,nt,-15,nt,-383,nt,nt,nt,nt,nt,nt,nt
O=C1N(c2ccccc2)c2ccccc2[C@]12C[C@H](O)CO2,nt,1,nt,13,nt,nt,nt,nt,nt,nt,nt
Cc1ccc(-c2cc3onc(-c4ccccc4)c3c(=O)n2C)cc1,96*,-1,92*,4,16,93*,3,10,7,46,0
NC(c1ccccc1)c1csc(Nc2cc(Oc3ccccc3)ncn2)n1 (centres undefined),nt,-25,nt,-144,nt,nt,nt,nt,nt,nt,nt
O=c1c2ccccc2oc2cc(-c3ccc4cc[nH]c4c3)ccc12,-13,0,-11,i,13,-23,nt,nt,nt,nt,nt
N/C(=N\OC(=O)c1ccc2ccccc2c1)c1ccncc1,67*,0,56*,-12,0,47,70*,71*,90*,77*,73*
COc1cc(CN2C[C@@H](CO)O[C@@H](n3cnc4c(NCc5ccco5)ncnc43)C2)cc(OC)c1OC,nt,0,nt,2,nt,nt,nt,nt,nt,nt,nt
CC1=NN(C(N)=S)C(=O)C1N=Nc1ccc(O)cc1 (centres undefined),22,4,13,0,-8,28,nt,nt,nt,nt,nt
CCCCOc1ccc(/C=C2/Sc3ccccc3C2=O)cc1,71*,-19,76*,-245,4,44,3,18,15,12,8
O=C(NCCOc1ccccc1)c1ccc2c(c1)OCO2,-2,2,50,4,2,69*,50*,48,85*,80*,69*
O=C(Nc1cccc(F)c1)Nc1ccc2c(c1)CCC2,72*,2,-33,8,9,63*,-13,-29,78*,29,18
CC(C)(C)NC(=O)N1CCn2cccc2C1c1ccccc1F (centres undefined),97*,-5,4,-1,-4,-24,1,8,8,8,6
COc1ccc(/C=N/NC(=O)C(=O)N2CCCC2)cc1,4,1,5,8,-3,9,nt,nt,nt,nt,nt
Cc1cc2ncn(/N=C/c3ccc([N+](=O)[O-])s3)c2cc1C,nt,14,nt,33,nt,nt,nt,nt,nt,nt,nt
Cn1cc(-c2coc3c(C(=O)NCc4ccco4)cccc23)cn1,nt,-1,nt,-9,nt,nt,nt,nt,nt,nt,nt
CC(=O)c1c2c3c(c(Br)ccc3n(C)c1=O)C(=O)c1ccccc1-2,-6,0,0,28,14,20,nt,nt,nt,nt,nt
O=C(Nc1ccccc1)Nc1cccc(C(F)(F)F)c1,9,-1,-9,1,3,5,nt,nt,nt,nt,nt
Cc1cc(=O)oc2cc(NC(=O)c3ccccc3C(=O)O)ccc12,-3,-2,-3,-289,7,1,nt,nt,nt,nt,nt
Cc1ccc(-c2cc(C(=O)N/N=C/c3ccccc3O)n[nH]2)o1,52*,-39,49,6,7,67*,-1,-3,86*,53*,30
CCOc1ccc(OCc2ccc(C(=O)O)o2)cc1,96*,-1,94*,8,-1,97*,96*,99*,102*,80*,97*
O=c1oc(Nc2ccccc2Cl)nc2ccccc12,nt,1,nt,-97,nt,nt,nt,nt,nt,nt,nt
CCN1/C(=C/c2ccc3cccc(C)c3[n+]2CC)Sc2ccccc21,-11,85,-4,21,14,-16,nt,nt,nt,nt,nt
O=C(O)c1ccc(N=Nc2c(-c3ccccc3)[nH]oc2=O)cc1,39,2,59*,22,18,33,-8,-6,19,7,1
O=C(CCc1nc2ccccc2s1)NC1CCOC1=O (centres undefined),1,1,2,12,-21,61*,9,6,-8,2,0
SMILES,SENP7 inh,SENP1 FRET inh,SENP8 block-1,SENP8 block-2,Apaf1 inhib,SENP6 block,SENP8 conf,SENP6 conf,SENP7 confirm,Casp3 SENP sel,Luc interf
Cc1occc1C(=O)N/N=C/c1ccc(-c2ccccc2)cc1,100*,2,97*,18,14,99*,71*,100*,103*,98*,70*
CC(=O)Nc1nc(COc2ccc3ccccc3c2)cs1,62*,4,37,10,0,62*,44,47,81*,nt,37
O=S(=O)(c1ccccc1)c1nc(-c2ccccc2Cl)oc1NCCCN1CCOCC1,1,0,13,-106,10,-9,nt,nt,nt,nt,nt
CCCC(C)(C)C(=O)N1CCC1(C)C(=O)NS(=O)(=O)c1ccccc1Cl (centres undefined),nt,1,nt,16,nt,nt,nt,nt,nt,nt,nt
Cc1cnc(C(=O)Nc2ccccc2F)cn1,37,0,31,18,-5,68*,-10,24,74*,75*,13
CCNC(=O)N(C)C[C@H]1N[C@@](Cc2ccccc2)(C(=O)OC)[C@H]2C(=O)N(C)C(=O)[C@@H]12,-1,-3,0,-2,-7,-7,nt,nt,nt,nt,nt
COc1ccc(-c2cc(C(=O)Nc3ccccc3)on2)cc1,86*,2,42,-2,-18,61*,11,19,4,9,5
O=C(Nc1ccc(-c2nc3ccccc3s2)c(OC(=O)c2ccccc2)c1)c1ccccc1,65*,2,5,16,-9,6,5,2,-6,-4,-12
CC(C)Cc1csc(NC(=O)c2ccc(Cl)cc2)c1C(=O)O,22,3,91*,-64,21,94*,95*,97*,99*,87*,76*
Cn1cc(-c2csc(C(O)(c3ccccc3)C(F)(F)F)n2)cn1 (centres undefined),nt,-5,nt,6,nt,nt,nt,nt,nt,nt,nt
